Results pooled from the literature.
Organism: Plasmodium falciparum
Read-out: parasite growth

CCCCN(CCCC)C(=N)CC(O)c1cc2c(F)cc(F)cc2c2cc(C(F)(F)F)ccc12 (centres unmarked)
IC50 (ELISA; 3D7; 72 h, blood stage): 1110 nM

COc1cc(/C=C/c2cc(/C=C/c3ccc(O)c(OC)c3)n(-c3ccc(Cl)cc3Cl)n2)ccc1O
EC50 (K1; drug-resistant strain, blood stage): 25900 nM

N=C(CC(O)c1cc2c(F)cc(F)cc2c2cc(C(F)(F)F)ccc12)Nc1cc(F)c(F)c(F)c1 (centres unmarked)
IC50 (ELISA; 3D7; 72 h, blood stage): 8.7 nM

CO[C@H]1C[C@H](O[C@@H]2/C(C)=C/C[C@@H]3C[C@@H](C[C@]4(CC[C@H](C)[C@@H](C5CCCCC5)O4)O3)OC(=O)[C@@H]3C=C(C)/C(=N/O)[C@H]4OC/C(=C\C=C\[C@@H]2C)[C@]43O)O[C@@H](C)[C@@H]1O
IC50 (DD2; drug-resistant strain, blood stage): 179 nM

N=C(CC(O)c1cc2c(F)cc(F)cc2c2cc(C(F)(F)F)ccc12)NCc1ccc(F)cc1 (centres unmarked)
IC50 (ELISA; 3D7 DD2; blood stage): > 100 nM

COc1cc(/C=C/C(=O)C(=Cc2ccccc2)C(=O)/C=C/c2ccc(O)c(OC)c2)ccc1O
EC50 (K1; drug-resistant strain, blood stage): 17100 nM

N=C(CC(O)c1cc2c(F)cc(F)cc2c2cc(C(F)(F)F)ccc12)Nc1ccc(N2CCC(F)(F)CC2)cc1 (centres unmarked)
IC50 (ELISA; 3D7; 72 h, blood stage): 33.6 nM

N=C(N)N/N=C/c1c(Cl)cccc1Cl
IC50 (K1; drug-resistant strain, blood stage): 931 nM

COc1cc(/C=C2\CCC/C(=C\c3ccc(O)c(OC)c3)C2=O)ccc1O
EC50 (K1; drug-resistant strain, blood stage): 1300 nM

CCN(CC)CCCC(C)Nc1ccnc2cc(Cl)ccc12 (centres unmarked)
IC50 (K1; drug-resistant strain): 91.2 nM

CCN1CCN(Cc2ccc(Nc3nc4ccc(Oc5ccnc(NC(=O)C6CCN(C)CC6)c5)cc4n3C)cc2C(F)(F)F)CC1
IC90 (flow cytometry; DD2; 72 h, blood stage): 166 nM

CCN(CC)CCCC(C)Nc1ccnc2cc(Cl)ccc12 (centres unmarked)
EC50 (K1; drug-resistant strain, blood stage): 530 nM

CO[C@H]1/C=C/O[C@@]2(C)Oc3c(C)c(O)c4c(O)c(c(/C=N/N5CCN(C)CC5)c(O)c4c3C2=O)NC(=O)/C(C)=C\C=C\[C@H](C)[C@H](O)[C@@H](C)[C@@H](O)[C@@H](C)[C@H](OC(C)=O)[C@@H]1C
IC50 (K1; drug-resistant strain, blood stage): 33 nM

N=C(CC(O)c1cc2c(F)cc(F)cc2c2cc(C(F)(F)F)ccc12)Nc1ccc(Br)c(F)c1 (centres unmarked)
IC50 (ELISA; 3D7; 72 h, blood stage): 5.3 nM

C[C@@H]1CC[C@H]2[C@@H](C)C(=O)O[C@@H]3O[C@@]4(C)CC[C@@H]1[C@]32OO4
IC50 (DD2; 72 h, drug-resistant strain, blood stage): 9.1 nM

N=C(CC(O)c1cc2c(F)cc(F)cc2c2cc(C(F)(F)F)ccc12)Nc1ccc(-c2ccc(F)cc2)cc1 (centres unmarked)
IC50 (ELISA; 3D7; 72 h, blood stage): 8.1 nM

CCCCCCCCNC(C)C(O)c1ccc(SC(C)C)cc1 (centres unmarked)
IC50 (DD2; drug-resistant strain, blood stage): 62.5 nM

COc1cc(/C=C/C(=O)/C=C/c2ccc(O)c(OC)c2)ccc1O
EC50 (K1; drug-resistant strain, blood stage): 2530 nM

C[C@@H]1CC[C@H]2[C@@H](C)C(=O)O[C@@H]3O[C@@]4(C)CC[C@@H]1[C@]32OO4
IC50 (NF54; blood stage): 11.2 nM

c1cc([C@H]2CC[C@]3(CC2)OO[C@]2(O3)C3CC4CC(C3)CC2C4)ccc1OCCN1CCOCC1
IC50 (W2; drug-resistant strain, blood stage): 11 nM
